# Results: ChEMBL document CHEMBL3784971, “Synthesis, characterization, antimicrobial and biofilm inhibitory studies of new esterquats” (Bioorg Med Chem Lett, 2016)
# Assays:
# Candida albicans = experiment: Antimicrobial activity against Candida albicans MTCC 3017 assessed as growth inhibition after 24 hrs by agar well diffusion method; format: functional; settings: MTCC 3017, 24 h
# Staphylococcus aureus [1] = experiment: Bactericidal activity against Staphylococcus aureus MLS16 MTCC 2940 after 24 hrs by serial dilution method; format: functional; settings: MLS16 MTCC 2940, 24 h
# Raoultella planticola [2] = experiment: Bactericidal activity against Klebsiella planticola MTCC 530 after 24 hrs by serial dilution method; format: functional; settings: MTCC 530, 24 h
# Staphylococcus aureus [3] = experiment: Antimicrobial activity against Staphylococcus aureus MLS16 MTCC 2940 assessed as growth inhibition after 24 hrs by agar well diffusion method; format: functional; settings: MLS16 MTCC 2940, 24 h
# Staphylococcus aureus [4] = experiment: Antimicrobial activity against Staphylococcus aureus MTCC 96 assessed as growth inhibition after 24 hrs by agar well diffusion method; format: functional; settings: MTCC 96, 24 h
# Staphylococcus aureus [5] = experiment: Bactericidal activity against Staphylococcus aureus MTCC 96 after 24 hrs by serial dilution method; format: functional; settings: MTCC 96, 24 h
# Micrococcus luteus [6] = experiment: Bactericidal activity against Micrococcus luteus MTCC 2470 after 24 hrs by serial dilution method; format: functional; settings: MTCC 2470, 24 h
# Escherichia coli [7] = experiment: Bactericidal activity against Escherichia coli MTCC 739 after 24 hrs by serial dilution method; format: functional; settings: MTCC 739, 24 h
# Pseudomonas aeruginosa = experiment: Antimicrobial activity against Pseudomonas aeruginosa MTCC 2453 assessed as growth inhibition after 24 hrs by agar well diffusion method; format: functional; settings: MTCC 2453, 24 h
# Raoultella planticola [8] = experiment: Antimicrobial activity against Klebsiella planticola MTCC 530 assessed as growth inhibition after 24 hrs by agar well diffusion method; format: functional; settings: MTCC 530, 24 h
# Bacillus subtilis [9] = experiment: Bactericidal activity against Bacillus subtilis MTCC 121 after 24 hrs by serial dilution method; format: functional; settings: MTCC 121, 24 h
# Bacillus subtilis [10] = experiment: Antimicrobial activity against Bacillus subtilis MTCC 121 assessed as growth inhibition after 24 hrs by agar well diffusion method; format: functional; settings: MTCC 121, 24 h
# Staphylococcus aureus [11] = experiment: Antibiofilm activity against Staphylococcus aureus MTCC 96 after 24 hrs by crystal violet staining based assay; format: functional, organism-based; settings: MTCC 96, 24 h
# Method in brief: (§1)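 Biofilm inhibition tested for amine esters and esterquats. IC50 values (µg/mL) are the mean of three determinations, with ciprofloxacin as reference.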
# Micrococcus luteus [12] = experiment: Antimicrobial activity against Micrococcus luteus MTCC 2470 assessed as growth inhibition after 24 hrs by agar well diffusion method; format: functional; settings: MTCC 2470, 24 h
# Escherichia coli [13] = experiment: Antimicrobial activity against Escherichia coli MTCC 739 assessed as growth inhibition after 24 hrs by agar well diffusion method; format: functional; settings: MTCC 739, 24 h
# Micrococcus luteus [14] = experiment: Antibiofilm activity against Micrococcus luteus MTCC 2470 after 24 hrs by crystal violet staining based assay; format: functional, organism-based; settings: MTCC 2470, 24 h; method in brief: as §1
Structure (SMILES),MIC (Candida albicans),MIC (Staphylococcus aureus [3]),MIC (Staphylococcus aureus [4]),MIC (Pseudomonas aeruginosa),MIC (Bacillus subtilis [10]),IC50 (Staphylococcus aureus [11]),MIC (Micrococcus luteus [12]),MIC (Escherichia coli [13]),IC50 (Micrococcus luteus [14]),MBC (Staphylococcus aureus [1]),MBC (Raoultella planticola [2]),MBC (Staphylococcus aureus [5]),MBC (Micrococcus luteus [6]),MBC (Escherichia coli [7]),MIC (Raoultella planticola [8]),MBC (Bacillus subtilis [9])
CCCCCCCCN(CCCCCCCC)CCCCCCCCCCC(=O)OC,> 125 µg/mL,62.5 µg/mL,15.6 µg/mL,> 125 µg/mL,> 125 µg/mL,14.5 µg/mL,31.2 µg/mL,> 125 µg/mL,17.2 µg/mL,> 125 µg/mL,> 125 µg/mL,31.2 µg/mL,62.5 µg/mL,> 125 µg/mL,> 125 µg/mL,> 125 µg/mL
CCCCCCCCCCCCCCCCCCN(CCCCCCCCCCC(=O)OC)CCCCCCCCCCC(=O)OC,> 125 µg/mL,> 125 µg/mL,> 125 µg/mL,> 125 µg/mL,> 125 µg/mL,–,> 125 µg/mL,> 125 µg/mL,–,> 125 µg/mL,> 125 µg/mL,> 125 µg/mL,> 125 µg/mL,> 125 µg/mL,> 125 µg/mL,> 125 µg/mL
CCCCCCCCCCCCN(CCCCCCCCCCC(=O)OC)CCCCCCCCCCC(=O)OC,> 125 µg/mL,> 125 µg/mL,> 125 µg/mL,> 125 µg/mL,> 125 µg/mL,–,> 125 µg/mL,> 125 µg/mL,–,> 125 µg/mL,> 125 µg/mL,> 125 µg/mL,> 125 µg/mL,> 125 µg/mL,> 125 µg/mL,> 125 µg/mL
CCCCCCN(CCCCCCCCCCC(=O)OC)CCCCCCCCCCC(=O)OC,> 125 µg/mL,62.5 µg/mL,31.2 µg/mL,> 125 µg/mL,62.5 µg/mL,20.1 µg/mL,31.2 µg/mL,> 125 µg/mL,18.6 µg/mL,> 125 µg/mL,> 125 µg/mL,62.5 µg/mL,62.5 µg/mL,> 125 µg/mL,> 125 µg/mL,> 125 µg/mL

# Second part, led by results:
MIC (Candida albicans),MIC (Staphylococcus aureus [3]),MIC (Staphylococcus aureus [4]),MIC (Pseudomonas aeruginosa),MIC (Bacillus subtilis [10]),IC50 (Staphylococcus aureus [11]),MIC (Micrococcus luteus [12]),MIC (Escherichia coli [13]),IC50 (Micrococcus luteus [14]),Structure (SMILES),MBC (Staphylococcus aureus [1]),MBC (Raoultella planticola [2]),MBC (Staphylococcus aureus [5]),MBC (Micrococcus luteus [6]),MBC (Escherichia coli [7]),MIC (Raoultella planticola [8]),MBC (Bacillus subtilis [9])
> 125 µg/mL,> 125 µg/mL,> 125 µg/mL,> 125 µg/mL,> 125 µg/mL,–,> 125 µg/mL,> 125 µg/mL,–,CCCCCCCCCCCCCCCCCC[N+](C)(CCCCCCCCCCC(=O)OC)CCCCCCCCCCC(=O)OC.[Cl-],> 125 µg/mL,> 125 µg/mL,> 125 µg/mL,> 125 µg/mL,> 125 µg/mL,> 125 µg/mL,> 125 µg/mL
> 125 µg/mL,> 125 µg/mL,> 125 µg/mL,> 125 µg/mL,> 125 µg/mL,–,> 125 µg/mL,> 125 µg/mL,–,CCCCCCCCCCCCCCCCCCNCCCCCCCCCCC(=O)OC,> 125 µg/mL,> 125 µg/mL,> 125 µg/mL,> 125 µg/mL,> 125 µg/mL,> 125 µg/mL,> 125 µg/mL
